Measured values taken from publication PMC6935887 (Journal of Medicinal Chemistry, 2019).
Values belong to the compound of their own block, whether it stands above or below them.

What was measured:
hCCR5 [1] = target: T1, hCCR5 (Homo sapiens, UniProt P51681); assay: Tango β-arrestin recruitment assay in U2OS-CCR5 cells; assay type: cell-based; settings: for Hill slope (nH): inhibition of CCL3-induced β-arrestin recruitment in U2OS-CCR5; for inhibition at 1 µM: read-out: inhibition at 1 μM (%), β-arrestin recruitment in U2OS-CCR5 by 1 μM compound, in the presence of an EC80 concentration of CCL3, negative = CCL3 stimulation
T1 sequence (P51681 whole entry): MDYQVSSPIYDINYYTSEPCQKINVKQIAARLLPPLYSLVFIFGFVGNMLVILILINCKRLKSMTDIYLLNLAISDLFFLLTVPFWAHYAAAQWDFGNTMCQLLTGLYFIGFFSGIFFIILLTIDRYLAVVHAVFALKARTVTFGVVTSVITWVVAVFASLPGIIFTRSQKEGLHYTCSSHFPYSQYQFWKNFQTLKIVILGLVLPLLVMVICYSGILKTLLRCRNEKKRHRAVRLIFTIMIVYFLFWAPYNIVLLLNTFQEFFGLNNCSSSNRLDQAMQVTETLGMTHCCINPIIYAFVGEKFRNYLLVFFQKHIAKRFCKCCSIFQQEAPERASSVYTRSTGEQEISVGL
How it was run: (§1)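 Tango bla U2OS cells (human CCR2b or CCR5) were trypsinized and seeded at 10 000 cells/well in FreeStyle medium. Agonist mode: CCL2 or CCL3 for 16 h, 37 °C, 5% CO2. Antagonist mode: 30 min room-temperature preincubation with increasing compound (≤0.5% DMSO final), then 16 h with EC80 CCL2 (5 nM, CCR2) or CCL3 (14 nM, CCR5). LiveBLAzer-FRET B/G substrate 2 h; excitation 400 nm, 460/535 nm emission ratio.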

hCCR2 [2] = target: T2, hCCR2 (Homo sapiens, UniProt P41597); assay: [3H]-CCR2-RA-[R] displacement binding assay on U2OS-CCR2b membranes; settings: for pKi ± SEM: displacement of ∼6 nM [3H]-CCR2-RA-[R] from U2OS cells stably expressing CCR2, 25 °C
T2 sequence (P41597 1-360 isoform P41597-2): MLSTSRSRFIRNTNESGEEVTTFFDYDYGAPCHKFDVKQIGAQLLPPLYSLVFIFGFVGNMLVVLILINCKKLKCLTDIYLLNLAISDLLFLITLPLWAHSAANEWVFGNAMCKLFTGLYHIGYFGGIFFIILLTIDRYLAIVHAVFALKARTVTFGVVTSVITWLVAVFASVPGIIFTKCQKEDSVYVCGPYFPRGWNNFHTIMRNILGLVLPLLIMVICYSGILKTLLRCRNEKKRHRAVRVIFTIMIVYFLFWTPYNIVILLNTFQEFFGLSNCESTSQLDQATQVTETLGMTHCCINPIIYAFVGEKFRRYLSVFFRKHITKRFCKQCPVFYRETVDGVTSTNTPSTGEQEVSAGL
How it was run: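 U2OS-CCR2b membranes (15–20 μg protein) were incubated with ~6 nM [3H]-CCR2-RA-[R] and at least 6 competitor concentrations. Buffer: 50 mM Tris-HCl, 5 mM MgCl2, 0.1% CHAPS, pH 7.4. Incubation 2 h at 25 °C. Rapid GF/B filtration, ten washes with ice-cold buffer (0.05% CHAPS), scintillation counting. Mean ± SEM of ≥3 experiments in duplicate.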

CCR2 = settings: read-out: IC50 in CCR2 calcium flux assay; previously reported activity; cited from earlier work
hCCR2 [3] = target: T2, hCCR2; assay: Tango β-arrestin recruitment assay in U2OS-CCR2 cells; assay type: cell-based; settings: inhibition of CCL2-induced β-arrestin recruitment in U2OS-CCR2
How it was run: as §1

hCCR2 [4] = target: T2, hCCR2; assay: CCL2-stimulated [35S]GTPγS binding assay on U2OS-CCR2 membranes; assay type: biochemical; settings: for decrease of basal [35S]GTPγS binding levels: 1 μM compound, in absence of CCL2, 0% = basal activity, 100% = 100 nM CCL2
How it was run: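 U2OS-CCR2b cells are grown in McCoy's 5A with 10% FCS, G418, hygromycin and zeocin, switching to dialyzed FCS before harvest. Membranes are prepared by scraping in PBS, homogenizing in ice-cold 50 mM Tris-HCl, 5 mM MgCl2, pH 7.4, ultracentrifuging (31 000 rpm, 20 min, 4 °C) twice, storing at −80 °C and measuring protein by BCA. Values come from nonlinear regression, ≥3 experiments in duplicate.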

hCCR5 [5] = target: T1, hCCR5; assay: CCL3-stimulated [35S]GTPγS binding assay on U2OS-CCR5 membranes; assay type: biochemical; settings: CCL3 alone, U2OS-CCR5, 25 °C
How it was run: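 Membranes from Tango U2OS cells stably expressing human CCR5 (10 μg, with 0.25 mg/mL saponin) were preincubated 30 min at 25 °C with 5 μM GDP and increasing CCL3. Then 0.3 nM [35S]GTPγS was added for 90 min at 25 °C. Stopped with ice-cold Tris/MgCl2, then GF/B filtration. Nonlinear regression.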

[6] = CCL2 alone, [35S]GTPγS binding, U2OS-CCR2, 25 °C

Compound: CC(=O)C1=C(O)C(=O)N(c2ccc(Cl)cc2F)[C@@H]1C1CCCCC1 [CCR2-RA-[R], reference compound]
Hill slope (nH) (hCCR5 [1]): −2.4

Compound: Cc1nc2[nH]c(C3CC3)c(Cc3cccc(Cl)c3)c(=O)n2n1 [Compound 7, 6-(3-Chlorobenzyl)-5-cyclopropyl-2-methyl[1,2,4]triazolo[1,5-a]pyrimidin-7(4H)-one]
pKi ± SEM (hCCR2 [2]): 8.46 ± 0.05

Compound: COc1ccccc1Cc1c(C2CC2)[nH]c2nc(N)nn2c1=O [Compound 12, 2-Amino-5-cyclopropyl-6-(2-methoxybenzyl)[1,2,4]triazolo[1,5-a]pyrimidin-7(4H)-one]
inhibition at 1 µM (hCCR5 [1]): -20%

Compound: Nc1nc2[nH]c(C3CC3)c(Cc3cccc(F)c3)c(=O)n2n1 [Compound 14, 2-Amino-5-cyclopropyl-6-(3-fluorobenzyl)[1,2,4]triazolo[1,5-a]pyrimidin-7(4H)-one]
inhibition at 1 µM (hCCR5 [1]): < 45%

Compound: COc1cccc(Cc2c(C3CC3)[nH]c3nc(N)nn3c2=O)c1 [Compound 17, 2-Amino-5-cyclopropyl-6-(3-methoxybenzyl)[1,2,4]triazolo[1,5-a]pyrimidin-7(4H)-one]
inhibition at 1 µM (hCCR5 [1]): -27%
pKi ± SEM (hCCR2 [2]): 7.89 ± 0.07

Compound: Cc1ccc(Cc2c(C3CC3)[nH]c3nc(N)nn3c2=O)cc1 [Compound 19, 2-Amino-5-cyclopropyl-6-(4-methylbenzyl)[1,2,4]triazolo[1,5-a]pyrimidin-7(4H)-one]
inhibition at 1 µM (hCCR5 [1]): -57%
Ki (hCCR2 [2]): 3 nM
pKi ± SEM (hCCR2 [2]): 8.46 ± 0.03

Compound: Nc1nc2[nH]c(C3CC3)c(Cc3ccc(F)cc3)c(=O)n2n1 [Compound 20, 2-Amino-5-cyclopropyl-6-(4-fluorobenzyl)[1,2,4]triazolo[1,5-a]pyrimidin-7(4H)-one]
pKi ± SEM (hCCR2 [2]): 8.39 ± 0.03

Compound: COc1ccc(Cc2c(C3CC3)[nH]c3nc(N)nn3c2=O)cc1 [Compound 23, 2-Amino-5-cyclopropyl-6-(4-methoxybenzyl)[1,2,4]triazolo[1,5-a]pyrimidin-7(4H)-one]
inhibition at 1 µM (hCCR5 [1]): -28%

Compound: Cc1[nH]c2nc(N)nn2c(=O)c1Cc1cccc(Cl)c1 [Compound 24, 2-Amino-6-(3-chlorobenzyl)-5-methyl[1,2,4]triazolo[1,5-a]pyrimidin-7(4H)-one]
inhibition at 1 µM (hCCR5 [1]): -35%

Compound: CCCCCCc1[nH]c2nc(N)nn2c(=O)c1Cc1cccc(Cl)c1 [Compound 32, 2-Amino-6-(3-chlorobenzyl)-5-hexyl[1,2,4]triazolo[1,5-a]pyrimidin-7(4H)-one]
inhibition at 1 µM (hCCR5 [1]): -63%

Compound: Nc1nc2[nH]c(-c3ccccc3)c(Cc3cccc(Cl)c3)c(=O)n2n1 [Compound 34, 2-Amino-6-(3-chlorobenzyl)-5-phenyl[1,2,4]triazolo[1,5-a]pyrimidin-7(4H)-one]
inhibition at 1 µM (hCCR5 [1]): -41%
fold decrease in affinity for CCR2 compared to 8 (hCCR2 [2]): 20 fold

Compound: Cc1ccc(-c2[nH]c3nc(N)nn3c(=O)c2Cc2cccc(Cl)c2)cc1 [Compound 35, 2-Amino-6-(3-chlorobenzyl)-5-(p-tolyl)[1,2,4]triazolo[1,5-a]pyrimidin-7(4H)-one]
inhibition at 1 µM (hCCR5 [1]): -13%
fold decrease in affinity for CCR2 compared to 8 (hCCR2 [2]): 122 fold

Compound: Nc1nc2[nH]c(CCc3ccccc3)c(Cc3cccc(Cl)c3)c(=O)n2n1 [Compound 36, 2-Amino-6-(3-chlorobenzyl)-5-phenethyl[1,2,4]triazolo[1,5-a]pyrimidin-7(4H)-one]
inhibition at 1 µM (hCCR5 [1]): -42%
fold decrease in affinity for CCR2 compared to 8 (hCCR2 [2]): 40 fold

Compound: CC(C)c1[nH]c2nc(N)nn2c(=O)c1Cc1cccc(Cl)c1Cl [Compound 39, 2-Amino-6-(2,3-dichlorobenzyl)-5-isopropyl[1,2,4]triazolo[1,5-a]pyrimidin-7(4H)-one]
Hill slope (nH) (hCCR5 [1]): −3.7
Hill slope (nH) (hCCR2 [3]): −2.5
decrease of basal [35S]GTPγS binding levels (hCCR2 [4]): 7–8%

Compound: Cc1ccc(-c2ccc3c(c2)C=C(C(=O)Nc2ccc(C[N+](C)(C)C4CCOCC4)cc2)CCC3)cc1.[Cl-] [TAK-779, reference compound]
Hill slope (nH) (hCCR5 [1]): −1.1

Compound: CCL2: human recombinant chemokine, endogenous agonist of CCR2
EC50 (hCCR2 [4]; [6]): 8 nM
Emax ± SEM (%) (hCCR2 [4]; [6]): 107 ± 2%
pEC50 ± SEM (hCCR2 [4]; [6]): 8.10 ± 0.06

More lines, main results first:

pKi ± SEM (hCCR2 [2]): 8.76 ± 0.01
Compound: O=c1c(Cc2cccc(Cl)c2)c(C2CC2)[nH]c2ncnn12 [Compound 6, 6-(3-Chlorobenzyl)-5-cyclopropyl[1,2,4]triazolo[1,5-a]pyrimidin-7(4H)-one]
IC50 (CCR2): ~20 nM

fold decrease in affinity for CCR2 compared to 8 (hCCR2 [2]): 5 fold
Compound: Nc1nc2[nH]c(C3CC3)c(Cc3ccccc3)c(=O)n2n1 [Compound 9, 2-Amino-6-benzyl-5-cyclopropyl[1,2,4]triazolo[1,5-a]pyrimidin-7(4H)-one]

inhibition at 1 µM (hCCR5 [1]): > 60%
pKi ± SEM (hCCR2 [2]): 8.61 ± 0.03
Compound: Cc1cccc(Cc2c(C3CC3)[nH]c3nc(N)nn3c2=O)c1 [Compound 13, 2-Amino-5-cyclopropyl-6-(3-methylbenzyl)[1,2,4]triazolo[1,5-a]pyrimidin-7(4H)-one]

pKi ± SEM (hCCR2 [2]): 8.74 ± 0.05
Compound: Nc1nc2[nH]c(C3CC3)c(Cc3ccc(Cl)cc3)c(=O)n2n1 [Compound 21, 2-Amino-6-(4-chlorobenzyl)-5-cyclopropyl[1,2,4]triazolo[1,5-a]pyrimidin-7(4H)-one]

inhibition at 1 µM (hCCR5 [1]): > 60%
Ki (hCCR2 [2]): ~4 nM
Compound: CCCc1[nH]c2nc(N)nn2c(=O)c1Cc1cccc(Cl)c1 [Compound 26, 2-Amino-6-(3-chlorobenzyl)-5-propyl[1,2,4]triazolo[1,5-a]pyrimidin-7(4H)-one]

fold increase in CCR5 potency compared to 8 (hCCR5 [1]): 2 fold
Compound: CC(C)c1[nH]c2nc(N)nn2c(=O)c1Cc1cccc(Cl)c1 [Compound 27, 2-Amino-6-(3-chlorobenzyl)-5-isopropyl[1,2,4]triazolo[1,5-a]pyrimidin-7(4H)-one]

inhibition at 1 µM (hCCR5 [1]): > 60%
Ki (hCCR2 [2]): 2 nM
Compound: CCCCc1[nH]c2nc(N)nn2c(=O)c1Cc1cccc(Cl)c1 [Compound 28, 2-Amino-5-butyl-6-(3-chlorobenzyl)[1,2,4]triazolo[1,5-a]pyrimidin-7(4H)-one]

pKi ± SEM (hCCR2 [2]): 8.14 ± 0.03
Compound: CCCCCc1[nH]c2nc(N)nn2c(=O)c1Cc1cccc(Cl)c1 [Compound 30, 2-Amino-6-(3-chlorobenzyl)-5-pentyl[1,2,4]triazolo[1,5-a]pyrimidin-7(4H)-one]

fold increased affinity for CCR2 compared to 30 (hCCR2 [2]): 4.5 fold
Compound: Nc1nc2[nH]c(C3CCCC3)c(Cc3cccc(Cl)c3)c(=O)n2n1 [Compound 31, 2-Amino-6-(3-chlorobenzyl)-5-cyclopentyl[1,2,4]triazolo[1,5-a]pyrimidin-7(4H)-one]

fold increase in CCR5 potency compared to 37 (hCCR5 [1]): ~2 fold
Compound: CC(C)c1[nH]c2nc(N)nn2c(=O)c1Cc1ccc(Cl)c(Cl)c1 [Compound 38, 2-Amino-6-(3,4-dichlorobenzyl)-5-isopropyl[1,2,4]triazolo[1,5-a]pyrimidin-7(4H)-one]

inhibition at 1 µM (hCCR5 [1]): ≤ 70%
Compound: CC(C)c1[nH]c2nc(N)nn2c(=O)c1Cc1cc(Br)cc(Br)c1 [Compound 42, 2-Amino-6-(3,5-dibromobenzyl)-5-isopropyl[1,2,4]triazolo[1,5-a]pyrimidin 7(4H)-one]

Hill slope (nH) (hCCR5 [1]): −4.4
Hill slope (nH) (hCCR2 [3]): −3.4
decrease of basal [35S]GTPγS binding levels (hCCR2 [4]): 7–8%
Compound: CC(C)c1[nH]c2nc(N)nn2c(=O)c1Cc1ccc(Cl)c(Br)c1 [Compound 43, 2-Amino-6-(3-bromo-4-chloro-benzyl)-5-isopropyl[1,2,4]triazolo[1,5-a]pyrimidin-7(4H)-one]

pEC50 of β-arrestin recruitment (hCCR5 [1]; agonist, U2OS-CCR5): 8.3 ± 0.08
pEC80 of β-arrestin recruitment (hCCR5 [1]; agonist, U2OS-CCR5): 7.9 ± 0.08
EC50 (hCCR5 [1]; read-out: EC50 of β-arrestin recruitment, agonist, U2OS-CCR5): 6 nM
EC50 (hCCR5 [5]): 4 nM
Emax ± SEM (%) (hCCR5 [5]): 108 ± 2%
pEC50 ± SEM (hCCR5 [5]): 8.42 ± 0.06
Compound: CCL3: human recombinant chemokine, endogenous agonist of CCR5
